Columns and labels:
[1] = test system: NDI associated V2R mutants; conditions: cited from earlier work
V2R = conditions: regardless of species tested; cited from earlier work
V2R + DOX = assay: V2R + Dox cAMP counterscreen; format: cell-based; conditions: Tet minus promoter inactive, no receptor protein made
In short: (§1)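 Cryopreserved cells carrying tet-regulated hV2R L83Q were thawed and plated at 2,000/well in growth medium. Compound was pin-added (0.4% DMSO), then incubated 17 h at 37 °C, 5% CO2. Cells were stimulated with 5 μM vasopressin (final) in serum-free medium containing 2.5 mM IBMX for 2 h. After 10 min at room temperature, cAMP-Glo was added (19 min), then Kinase-Glo (10 min). Luminescence, inversely proportional to cAMP, was read.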

mutant hV2R [L83Q] = mutant hV2R [L83Q] (Homo sapiens, UniProt P30518, L83Q); assay: V2R pharmacoperone cAMP luminescence; format: cell-based; conditions: for activity as powder (active = EC50 ≤ 5 μM): de novo powder samples, titration assay, tested for the first time as powders
In short: as §1

| Structure (SMILES) | activity as powder (active = EC50 ≤ 5 μM) (mutant hV2R [L83Q]) | other results |
| --- | --- | --- |
| CCOc1ccc2c(c1)C1(CCC(OCCN3CCOCC3)CC1)C(=O)N2S(=O)(=O)c1ccc(C(=O)NC(C)(C)C)cc1OC (stereo not shown) [SR121463] |  | number of NDI associated V2R mutants on which active [1]: at least 8; Ki (V2R): low nanomolar; response of + Dox cells (V2R + DOX): non-responsive |
| CCN(CC)S(=O)(=O)c1ccc(C(=O)Nc2nc3ccc(Cl)cc3s2)cc1 [SR-01000392254] | lack of activity |  |
| COc1ccc2nc(NC(=O)c3ccc(S(=O)(=O)N4CCCCC4)cc3)sc2c1 [SR-01000393329] | lack of activity |  |
| Cc1ccc2nc(NC(=O)c3cc(I)ccc3Cl)sc2c1 [SR-01000405773] | lack of activity |  |
| O=C(Nc1nc2ccc(F)cc2s1)c1ccc(S(=O)(=O)N2CCCCC2)cc1 [SR-01000442043] | lack of activity |  |
| COc1ccc(-c2csc(NC(=O)c3ccc(S(=O)(=O)N4CC(C)CC(C)C4)cc3)n2)cc1C (stereo not shown) [SR-01000443595] |  | EC50 (mutant hV2R [L83Q]; de-novo powder sample, CRC format): 70 nM |
| Cc1ccc2nc(NC(=O)c3cccc(Cl)c3)sc2c1 [SR-01000461570] | lack of activity |  |
| CN[C@@H]1C[C@H]2O[C@@](C)([C@@H]1OC)n1c3ccccc3c3c4c(c5c6ccccc6n2c5c31)C(=O)NC4 [staurosporine, reference compound] |  | % activation, primary screen (mutant hV2R [L83Q]; singlicate, nominal 5.22 μM, normalized to SR121463 high control): ≤ −50% |

— article PMC5594746 (Journal of biomolecular screening, 2016)
